ChEMBL document CHEMBL3792366, “Role of disulfide linkage in action of bis(dialkylaminethiocarbonyl)disulfides as potent double-Edged microbicidal spermicide: Design, synthesis and biology” (Eur J Med Chem, 2016)
Converted amounts (≈) assume the structure as drawn. The source made the active and inactive calls. The rule behind the calls is not given here.

Assays:
[1] = Spermicidal activity in human sperms assessed as motility measured within 30 secs by phase contrast microscopy; assay type: functional, Sperm
How it was run: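 Liquefied human semen (0.05 mL) was added to 0.25 mL test solution and vortexed 10 s at low speed. Motile sperm were scored visually under phase contrast in five fields within 30 s; assays in triplicate; MEC = minimum effective concentration.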

[2] = tested on: Candida albicans; experiment: Antifungal activity against Candida albicans after 48 hrs by broth microdilution method; assay type: functional
How it was run: (§1)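 NCCLS broth microdilution in RPMI 1640 buffered with MOPS; starting inoculum 1–5 × 10^3 CFU/mL; plates incubated at 35 °C; MIC read after 48 h.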

[3] = tested on: Cryptococcus neoformans; experiment: Antifungal activity against Cryptococcus neoformans after 48 hrs by broth microdilution method; assay type: functional; how it was run: as §1
[4] = tested on: Sporothrix schenckii; experiment: Antifungal activity against Sporothrix schenckii after 48 hrs by broth microdilution method; assay type: functional; how it was run: as §1
[5] = tested on: Trichophyton mentagrophytes; experiment: Antifungal activity against Trichophyton mentagrophytes after 48 hrs by broth microdilution method; assay type: functional; how it was run: as §1
[6] = tested on: Candida parapsilosis; experiment: Antifungal activity against Candida parapsilosis ATCC 22019 after 48 hrs by broth microdilution method; assay type: functional; conditions: Lodderomyces parapsilosis, ATCC 22019, 48 h; how it was run: as §1
[7] = tested on: Trichomonas vaginalis; experiment: Antitrichomonas activity against trophozoite stage of Trichomonas vaginalis clinical isolate assessed as cell viability under anaerobic condition after 48 hrs by trypan blue exclusion assay; assay type: functional
How it was run: (§2)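 Log-phase T. vaginalis grown in TYM with 10% FCS, vitamin mix and penicillin/streptomycin at 37 °C. Compounds were made as 100 µg/mL DMSO stocks and serially diluted in TYM down to 0.1 µg/mL; DMSO/TYM served as vehicle. Parasites were incubated anaerobically at 37 °C, and viability was checked by trypan blue exclusion from 3 to 48 h. MIC = lowest concentration killing all cells by 48 h; each test was repeated three times.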

[8] = tested on: Trichomonas vaginalis; experiment: Antitrichomonas activity against metronidazole-resistant trophozoite stage of Trichomonas vaginalis ATCC 50143 assessed as cell viability under anaerobic condition after 48 hrs by trypan blue exclusion assay; assay type: functional; conditions: ATCC 50143, 48 h; how it was run: as §2
[9] = Toxicity in Lactobacillus jensenii ATCC 25258 after 72 hrs
[10] = tested on: HeLa; experiment: Cytotoxicity against human HeLa cells after 5 hrs by lactate dehydrogenase release assay; assay type: cell-based
How it was run: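 HeLa cells were seeded at 2×10^4/well in triplicate and grown 24 h at 37 °C in 5% CO2. The DMEM was then replaced with medium holding serially diluted compound, and plates were incubated 5 h. LDH release in the supernatant was measured colorimetrically at 490 nm, and IC50 was derived from it.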

[11] = Selectivity index, ratio of IC50 for Lactobacillus jensenii ATCC 25258 to MIC for trophozoite stage of Trichomonas vaginalis clinical isolate
[12] = Selectivity index, ratio of IC50 for Lactobacillus jensenii ATCC 25258 to MIC for metronidazole resistant trophozoite stage of Trichomonas vaginalis ATCC 50143
[13] = tested on: Trichomonas vaginalis; experiment: Potency index, ratio of metronidazole MIC to compound MIC for metronidazole-resistant trophozoite stage of Trichomonas vaginalis ATCC 50143; assay type: functional
[14] = tested on: Trichomonas vaginalis; experiment: Antitrichomonas activity against metronidazole-susceptible Trichomonas vaginalis in sc dosed mouse assessed as pustule formation at 5 ug administered daily measured after 5 days (reference value: 109 mm'2); assay type: functional
[15] = tested on: Trichomonas vaginalis; experiment: Antitrichomonas activity against metronidazole-susceptible Trichomonas vaginalis in sc dosed mouse assessed as pustule formation at 5 ug administered daily measured after 7 days (reference value: 190 mm'2); assay type: functional
[16] = tested on: Trichomonas vaginalis; experiment: Antitrichomonas activity against metronidazole-susceptible Trichomonas vaginalis in sc dosed mouse assessed as spleen weight at 5 ug administered daily measured after 7 days (reference value: 0.59 g); assay type: functional
[17] = tested on: Trichomonas vaginalis; experiment: Antitrichomonas activity against Trichomonas vaginalis assessed as reduction in free thiol levels in parasite membrane at MIC after 24 hrs by fluorescence microscopy; assay type: functional, organism-based
[18] = tested on: Trichomonas vaginalis; experiment: Selectivity ratio of MIC for metronidazole-resistant trophozoite stage of Trichomonas vaginalis ATCC 50143 to MIC for metronidazole-susceptible trophozoite stage of Trichomonas vaginalis; assay type: functional

SMILES: CCCCCCCCN1CCN(C(=S)SSC(=S)N2CCN(CCCCCCCC)CC2)CC1
- MEC [1]: 0.1%
- MIC [2]: 91.4 µM (≈ 50 µg/mL)
- MIC [3]: 91.4 µM (≈ 50 µg/mL)
- MIC [4]: 91.4 µM (≈ 50 µg/mL)
- MIC [5]: 91.4 µM (≈ 50 µg/mL)
- MIC [6]: 91.4 µM (≈ 50 µg/mL)
- MIC [7]: 182 µM (≈ 99.6 µg/mL)
- MIC [8]: 182 µM (≈ 99.6 µg/mL)

SMILES: CN(C)C(=S)SSC(=S)N(C)C [THIRAM]
- MEC [1]: 0.01%
- MIC [2]: 6.5 µM (≈ 1.56 µg/mL)
- MIC [3]: 3.2 µM (≈ 0.769 µg/mL)
- MIC [4]: 51.8 µM (≈ 12.5 µg/mL)
- MIC [5]: 6.5 µM (≈ 1.56 µg/mL)
- MIC [6]: 51.8 µM (≈ 12.5 µg/mL)
- MIC [7]: 12.9 µM (≈ 3.1 µg/mL)
- MIC [8]: 12.9 µM (≈ 3.1 µg/mL)
- IC50 [9]: 8.39 mM
- IC50 [10]: 2.43 mM
- Selectivity Index [11]: 188
- Selectivity Index [12]: 188
- Ratio [13]: 16
- Activity [14]: 15 mm2
- Activity [15]: 4.45 mm2
- Activity [16]: 0.3 g
- Activity [17]: Active

SMILES: S=C(SSC(=S)N1CCN(CCN2CCOCC2)CC1)N1CCN(CCN2CCOCC2)CC1
- MEC [1]: 0.005%
- MIC [2]: > 91 µM
- MIC [3]: > 91 µM
- MIC [4]: 91 µM (≈ 49.9 µg/mL)
- MIC [5]: 91 µM (≈ 49.9 µg/mL)
- MIC [6]: > 91 µM
- MIC [7]: 22.7 µM (≈ 12.5 µg/mL)
- MIC [8]: 45.5 µM (≈ 25 µg/mL)
- IC50 [9]: 6.48 mM
- IC50 [10]: 0.169 mM
- Selectivity Index [11]: 7
- Selectivity Index [12]: 3
- Ratio [13]: 2

SMILES: Cc1ncc([N+](=O)[O-])n1CCO [METRONIDAZOLE]
- MIC [7]: 11.6 µM (≈ 1.99 µg/mL)
- MIC [8]: 292 µM (≈ 50 µg/mL)
- Selectivity ratio [18]: 25
- Activity [14]: 15 mm2
- Activity [15]: 7.59 mm2
- Activity [16]: 0.5 g

SMILES: S=C(SSC(=S)N1CCN(c2ncccn2)CC1)N1CCN(c2ncccn2)CC1
- MEC [1]: 1%
- MIC [2]: > 104 µM
- MIC [3]: 104 µM (≈ 49.8 µg/mL)
- MIC [4]: 104 µM (≈ 49.8 µg/mL)
- MIC [5]: 104 µM (≈ 49.8 µg/mL)
- MIC [6]: > 104 µM
- MIC [7]: 104 µM (≈ 49.8 µg/mL)
- MIC [8]: > 208 µM

SMILES: S=C(SSC(=S)N1CCCCCC1)N1CCCCCC1
- MEC [1]: >1%
- MIC [2]: 8.9 µM (≈ 3.1 µg/mL)
- MIC [3]: 4.4 µM (≈ 1.53 µg/mL)
- MIC [4]: 17.9 µM (≈ 6.24 µg/mL)
- MIC [5]: 17.9 µM (≈ 6.24 µg/mL)
- MIC [6]: 143 µM (≈ 49.9 µg/mL)
- MIC [7]: 286 µM (≈ 99.7 µg/mL)
- MIC [8]: 35.8 µM (≈ 12.5 µg/mL)
- Ratio [13]: 4

SMILES: CCCCSC(=S)N1CCN(C(=S)SSC(=S)N2CCN(C(=S)SCCCC)CC2)CC1
- MEC [1]: >1%
- MIC [2]: > 85.1 µM
- MIC [3]: 85.1 µM (≈ 50 µg/mL)
- MIC [4]: 85.1 µM (≈ 50 µg/mL)
- MIC [5]: 42.5 µM (≈ 24.9 µg/mL)
- MIC [6]: 42.5 µM (≈ 24.9 µg/mL)
- MIC [7]: > 170 µM
- MIC [8]: > 170 µM

SMILES: CC(C)COC(=O)N1CCN(C(=S)SSC(=S)N2CCN(C(=O)OCC(C)C)CC2)CC1
- MEC [1]: >1%
- MIC [2]: 95.6 µM (≈ 50 µg/mL)
- MIC [3]: > 95.6 µM
- MIC [4]: > 95.6 µM
- MIC [5]: 95.6 µM (≈ 50 µg/mL)
- MIC [6]: > 95.6 µM
- MIC [7]: > 191 µM
- MIC [8]: > 191 µM

SMILES: S=C(SCCN1CCCC1)N1CCN(C(=S)SSC(=S)N2CCN(C(=S)SCCN3CCCC3)CC2)CC1
- MEC [1]: 0.002%
- MIC [2]: 74.7 µM (≈ 50 µg/mL)
- MIC [3]: 74.7 µM (≈ 50 µg/mL)
- MIC [4]: 74.7 µM (≈ 50 µg/mL)
- MIC [5]: 74.7 µM (≈ 50 µg/mL)
- MIC [6]: 74.7 µM (≈ 50 µg/mL)
- MIC [7]: 46.7 µM (≈ 31.2 µg/mL)
- MIC [8]: > 149 µM
- IC50 [9]: 6.08 mM
- IC50 [10]: 2.74 mM
- Selectivity Index [11]: 58
- Selectivity Index [12]: > 18

SMILES: S=C(SCc1ccccc1)N1CCN(C(=S)SSC(=S)N2CCN(C(=S)SCc3ccccc3)CC2)CC1
- MEC [1]: >1%
- MIC [2]: > 76.3 µM
- MIC [3]: > 76.3 µM
- MIC [4]: > 76.3 µM
- MIC [5]: > 76.3 µM
- MIC [6]: > 76.3 µM
- MIC [7]: 95.4 µM (≈ 62.5 µg/mL)
- MIC [8]: 95.4 µM (≈ 62.5 µg/mL)

SMILES: S=C(SSC(=S)N1CCCC1)N1CCCC1 [BIS(PYRROLIDINYLTHIOCARBONYL)DISULFIDE]
- MEC [1]: 1%
- MIC [2]: 10.6 µM (≈ 3.1 µg/mL)
- MIC [3]: 2.6 µM (≈ 0.761 µg/mL)
- MIC [4]: 21.3 µM (≈ 6.23 µg/mL)
- MIC [5]: 10.6 µM (≈ 3.1 µg/mL)
- MIC [6]: 21.3 µM (≈ 6.23 µg/mL)
- MIC [7]: 10.6 µM (≈ 3.1 µg/mL)
- MIC [8]: 10.6 µM (≈ 3.1 µg/mL)
- Ratio [13]: 16

SMILES: O=C(c1ccccc1)N1CCN(C(=S)SSC(=S)N2CCN(C(=O)c3ccccc3)CC2)CC1
- MEC [1]: 0.5%
- MIC [2]: 94.1 µM (≈ 49.9 µg/mL)
- MIC [3]: > 94.1 µM
- MIC [4]: > 94.1 µM
- MIC [5]: > 94.1 µM
- MIC [6]: > 94.1 µM
- MIC [7]: > 188 µM
- MIC [8]: > 188 µM

SMILES: COc1ccccc1N1CCN(C(=S)SSC(=S)N2CCN(c3ccccc3OC)CC2)CC1
- MEC [1]: 1%
- MIC [2]: 46.7 µM (≈ 25 µg/mL)
- MIC [3]: 23.3 µM (≈ 12.5 µg/mL)
- MIC [4]: 46.7 µM (≈ 25 µg/mL)
- MIC [5]: 93.4 µM (≈ 50 µg/mL)
- MIC [6]: > 93.4 µM
- MIC [7]: > 186 µM
- MIC [8]: > 186 µM
